Source: the M2OR odorant receptor database

Target: T1, OR2M3 (Homo sapiens) (UniProt Q8NG83)
T1 sequence (whole entry): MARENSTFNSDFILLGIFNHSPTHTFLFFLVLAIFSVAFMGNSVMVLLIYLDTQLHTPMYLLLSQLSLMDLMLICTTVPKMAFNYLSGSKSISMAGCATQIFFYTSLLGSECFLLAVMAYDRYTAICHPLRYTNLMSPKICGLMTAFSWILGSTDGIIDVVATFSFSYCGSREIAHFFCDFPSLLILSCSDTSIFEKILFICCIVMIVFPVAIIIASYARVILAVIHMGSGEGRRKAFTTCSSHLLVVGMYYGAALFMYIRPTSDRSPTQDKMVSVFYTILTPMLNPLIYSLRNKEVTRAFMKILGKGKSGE
Settings: stereoisomer not certain
Summary of the method: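 Each entry records the cell line, G-protein, co-transfected protein and tags used. Methods varied with the source, often transient luciferase assays in mammalian cell lines. A receptor–molecule pair is called responsive (active) if the original authors judged its signal statistically different from baseline and non-responsive (inactive) otherwise.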

Odorant receptor agonist call, inactive:
OCCc1ccccc1
CC=Cc1ccc(OC)cc1
CCCCCCCCC=CC=O
CSC
CC(C)CC=O
CCCCCC(=O)OCC
C=CCSC
CSCSC
CCC=CCC=O
CCC(C)COC(C)=O (configuration not stated)
CCCc1ccc(O)c(OC)c1
CCCCC1OC(=O)CC1C (configuration not stated)
CC1=CCC(C(C)C)C=C1 (configuration not stated)
CCCCC(C)CCC(=O)O (configuration not stated)
CCC(S)C(C)=O (configuration not stated)
CCOC(=O)CCC(C)C
CCC(=O)C(C)=O
CC(=O)c1ccc(C)cc1
CC(C)CCO
CCOC(C)=O
CSCCCO
CCCCC=CC=O
CC=CC(=O)C1=C(C)C=CCC1(C)C
CCCC(=O)OCC
CC(C)CO
CC=O
CC(C)(S)CCOC=O
CCCC(O)CC(=O)OCC (configuration not stated)
CCCCCC1CCCC(=O)O1 (configuration not stated)
CCCSSCCC
CC(=O)C=CC1=C(C)CCCC1(C)C
CC(=O)c1ccccc1N
CCCCC=CC=CC=O
CCc1ccc(O)c(OC)c1
CCc1ncc(C)nc1CC
CC(=O)c1cnccn1
CC(=O)OCC=Cc1ccccc1
